Data reported in ChEMBL document CHEMBL1154067, “Antiviral and cytotoxic activities of aminoarylazo compounds and aryltriazene derivatives” (Bioorg Med Chem, 2009).
Active and inactive are the calls of the source.

test system: MT4; assay: Cytotoxicity against human MT4 cells after 96 hrs by MTT assay; assay type: cell-based; settings: mt4, 96 h
Outline: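 Exponentially growing mock-infected MT-4 seeded at 1 × 10^5 cells/mL in RPMI-1640 with 10% FCS, penicillin and streptomycin. Incubated with or without serial compound dilutions at 37 °C, 5% CO2. Viability by MTT after 96 h. CC50 = concentration reducing viability 50%.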

SMILES	CC50
CN(C)CCCNc1ccc(/N=N/c2cc(F)ccc2F)cc1	16 µM
CN(C)CCCN(/N=N/c1cc(F)ccc1F)c1cccc(C(F)(F)F)c1	16 µM
CN(C)CCCN(/N=N/c1c(F)cccc1F)c1ccccc1	23 µM
CN(C)CCCN(/N=N/c1cccc([N+](=O)[O-])c1)c1ccccc1	14 µM
Fc1ccc(F)c(/N=N/Nc2cc(F)ccc2F)c1	≥ 100 µM

test system: not listed separately; assay: Cytotoxicity against MDBK cells after 48 to 96 hrs by MTT assay; assay type: cell-based, Bos taurus; settings: cattle, mdbk
Outline: (§1)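 Mock-infected cells in maintenance medium, MDBK at 6 × 10^5 and BHK at 1 × 10^6 cells/mL initial density, with or without serial compound dilutions. Run in parallel with antiviral assays. Viability by MTT after 48–96 h at 37 °C, 5% CO2. CC50 = concentration reducing viability 50%.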

SMILES	CC50
CN(C)CCCNc1ccc(/N=N/c2cc(F)ccc2F)cc1	59 µM
CN(C)CCCN(/N=N/c1cc(F)ccc1F)c1cccc(C(F)(F)F)c1	> 100 µM
CN(C)CCCN(/N=N/c1c(F)cccc1F)c1ccccc1	45 µM
CN(C)CCCN(/N=N/c1cccc([N+](=O)[O-])c1)c1ccccc1	37 µM
Fc1ccc(F)c(/N=N/Nc2cc(F)ccc2F)c1	> 100 µM

test system: Bovine viral diarrhea virus 1; assay: Antiviral activity against Bovine viral diarrhea virus infected in MDBK cells assessed as inhibition of virus-induced cytopathicity after 3 to 4 days by MTT assay; assay type: functional, organism-based; settings: Bovine viral diarrhea virus isolates and strains

SMILES	EC50
CN(C)CCCNc1ccc(/N=N/c2cc(F)ccc2F)cc1	9 µM
CN(C)CCCN(/N=N/c1cc(F)ccc1F)c1cccc(C(F)(F)F)c1	90 µM
CN(C)CCCN(/N=N/c1c(F)cccc1F)c1ccccc1	> 45 µM
CN(C)CCCN(/N=N/c1cccc([N+](=O)[O-])c1)c1ccccc1	> 37 µM
Fc1ccc(F)c(/N=N/Nc2cc(F)ccc2F)c1	> 100 µM

test system: Yellow fever virus; assay: Antiviral activity against Yellow fever virus infected in BHK-21 cells assessed as inhibition of virus-induced cytopathicity after 3 to 4 days by MTT assay; assay type: functional, organism-based; settings: not given

SMILES	EC50
CN(C)CCCNc1ccc(/N=N/c2cc(F)ccc2F)cc1	12 µM
CN(C)CCCN(/N=N/c1cc(F)ccc1F)c1cccc(C(F)(F)F)c1	> 54 µM
CN(C)CCCN(/N=N/c1c(F)cccc1F)c1ccccc1	20 µM
CN(C)CCCN(/N=N/c1cccc([N+](=O)[O-])c1)c1ccccc1	24 µM
Fc1ccc(F)c(/N=N/Nc2cc(F)ccc2F)c1	> 100 µM

test system: Mammalian orthoreovirus 1; assay: Antiviral activity against Reovirus-1 infected in BHK-21 cells assessed as inhibition of virus-induced cytopathicity after 3 to 4 days by MTT assay; assay type: functional, organism-based; settings: Mammalian orthoreovirus 1, BHK-21
Outline: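 BHK-21 cells seeded at 5 × 10^4 cells/well, grown overnight to confluent monolayers at 37 °C in 5% CO2, then infected at m.o.i. 0.01 in serum-free medium. One hour later, MEM Earle's with 1% final inactivated FCS added, with or without serial compound dilutions. Viability read by MTT after 3–4 days at 37 °C. EC50 is the concentration giving 50% protection from cytopathogenicity.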

SMILES	EC50
CN(C)CCCNc1ccc(/N=N/c2cc(F)ccc2F)cc1	> 33 µM
CN(C)CCCN(/N=N/c1cc(F)ccc1F)c1cccc(C(F)(F)F)c1	> 54 µM
CN(C)CCCN(/N=N/c1c(F)cccc1F)c1ccccc1	> 52 µM
CN(C)CCCN(/N=N/c1cccc([N+](=O)[O-])c1)c1ccccc1	> 54 µM
Fc1ccc(F)c(/N=N/Nc2cc(F)ccc2F)c1	> 100 µM

test system: Vero; assay: Cytotoxicity against african green monkey Vero 76 cells by crystal violet staining; assay type: cell-based; settings: chlorocebus sabaeus, vero
Outline: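 Mock-infected Vero 76 seeded at 4 × 10^5 cells/mL, run in parallel with plaque assays, with or without serial compound dilutions. Cell number of monolayers determined by crystal violet staining. CC50 = concentration reducing viable cell number 50%.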

SMILES	CC50
CN(C)CCCNc1ccc(/N=N/c2cc(F)ccc2F)cc1	30 µM
CN(C)CCCN(/N=N/c1cc(F)ccc1F)c1cccc(C(F)(F)F)c1	30 µM
CN(C)CCCN(/N=N/c1c(F)cccc1F)c1ccccc1	25 µM
CN(C)CCCN(/N=N/c1cccc([N+](=O)[O-])c1)c1ccccc1	40 µM
Fc1ccc(F)c(/N=N/Nc2cc(F)ccc2F)c1	≥ 100 µM

test system: Coxsackievirus B2; assay: Antiviral activity against Coxsackie virus type B2 virus infected in african green monkey Vero-76 cells after 3 days by plaque reduction assay; assay type: functional, organism-based; settings: Enterovirus B, Vero 76, 72 h
Outline: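 Vero 76 cells seeded at 2 × 10^5 cells/well, grown overnight to confluence at 37 °C in 5% CO2, then infected at 50–100 PFU/well. Unadsorbed virus removed. Overlay of DMEM with 1% inactivated FCS and 0.75% methylcellulose, with or without serial compound dilutions. After 3 days at 37 °C, fixed and stained with crystal violet in PBS/50% ethanol; plaques counted. EC50 is the concentration reducing plaque number by 50%.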

SMILES	EC50
CN(C)CCCNc1ccc(/N=N/c2cc(F)ccc2F)cc1	> 30 µM
CN(C)CCCN(/N=N/c1cc(F)ccc1F)c1cccc(C(F)(F)F)c1	> 30 µM
CN(C)CCCN(/N=N/c1c(F)cccc1F)c1ccccc1	9 µM
CN(C)CCCN(/N=N/c1cccc([N+](=O)[O-])c1)c1ccccc1	> 40 µM
Fc1ccc(F)c(/N=N/Nc2cc(F)ccc2F)c1	50 µM

test system: Respiratory syncytial virus; assay: Antiviral activity against Respiratory syncytial virus A2 infected in Vero-76 cells after 5 days by plaque reduction assay; assay type: functional, organism-based; settings: human respiratory syncytial virus, A2, Vero 76, 120 h

SMILES	EC50
CN(C)CCCNc1ccc(/N=N/c2cc(F)ccc2F)cc1	> 30 µM
CN(C)CCCN(/N=N/c1cc(F)ccc1F)c1cccc(C(F)(F)F)c1	> 30 µM
CN(C)CCCN(/N=N/c1c(F)cccc1F)c1ccccc1	≥ 25 µM
CN(C)CCCN(/N=N/c1cccc([N+](=O)[O-])c1)c1ccccc1	> 40 µM
Fc1ccc(F)c(/N=N/Nc2cc(F)ccc2F)c1	8 µM

test system: Human alphaherpesvirus 1; assay: Antiviral activity against HSV1 infected in Vero-76 cells after 3 days by plaque reduction assay; assay type: functional, organism-based; settings: Human alphaherpesvirus 1, Vero 76, 72 h

SMILES	EC50
CN(C)CCCNc1ccc(/N=N/c2cc(F)ccc2F)cc1	12 µM
CN(C)CCCN(/N=N/c1cc(F)ccc1F)c1cccc(C(F)(F)F)c1	> 30 µM
CN(C)CCCN(/N=N/c1c(F)cccc1F)c1ccccc1	12 µM
CN(C)CCCN(/N=N/c1cccc([N+](=O)[O-])c1)c1ccccc1	30 µM
Fc1ccc(F)c(/N=N/Nc2cc(F)ccc2F)c1	> 100 µM

test system: not listed separately; assay: Cytotoxicity against hamster BHK21 cells assessed as reduction in cell viability after 48 to 96 hrs by MTT assay; assay type: cell-based, Mesocricetus auratus, BHK-21; settings: bhk-21; outline: as §1

SMILES	CC50
CN(C)CCCNc1ccc(/N=N/c2cc(F)ccc2F)cc1	33 µM
CN(C)CCCN(/N=N/c1cc(F)ccc1F)c1cccc(C(F)(F)F)c1	54 µM
CN(C)CCCN(/N=N/c1c(F)cccc1F)c1ccccc1	52 µM
CN(C)CCCN(/N=N/c1cccc([N+](=O)[O-])c1)c1ccccc1	54 µM
Fc1ccc(F)c(/N=N/Nc2cc(F)ccc2F)c1	> 100 µM

test system: Poliovirus 1; assay: Antiviral activity against Human poliovirus 1 strain Sabin after 2 days by plaque reduction assay; assay type: functional; settings: not given

SMILES	Activity
CN(C)CCCNc1ccc(/N=N/c2cc(F)ccc2F)cc1	inactive

same assay, conditions: Enterovirus C, 48 h

SMILES	EC50
CN(C)CCCN(/N=N/c1cc(F)ccc1F)c1cccc(C(F)(F)F)c1	> 30 µM
CN(C)CCCN(/N=N/c1c(F)cccc1F)c1ccccc1	> 25 µM
CN(C)CCCN(/N=N/c1cccc([N+](=O)[O-])c1)c1ccccc1	> 40 µM
Fc1ccc(F)c(/N=N/Nc2cc(F)ccc2F)c1	> 100 µM

test system: Human immunodeficiency virus 1; assay: Antiviral activity against HIV1 infected in human MT4 cells assessed as inhibition of virus-induced cytopathicity after 4 days by MTT assay; assay type: functional, organism-based; settings: not given

SMILES	inhibition
CN(C)CCCNc1ccc(/N=N/c2cc(F)ccc2F)cc1	inactive
CN(C)CCCN(/N=N/c1cc(F)ccc1F)c1cccc(C(F)(F)F)c1	inactive
CN(C)CCCN(/N=N/c1c(F)cccc1F)c1ccccc1	inactive
CN(C)CCCN(/N=N/c1cccc([N+](=O)[O-])c1)c1ccccc1	inactive
Fc1ccc(F)c(/N=N/Nc2cc(F)ccc2F)c1	inactive

test system: Vesicular stomatitis virus; assay: Antiviral activity against Vesicular stomatitis virus after 2 days by plaque reduction assay; assay type: functional, organism-based; settings: not given

SMILES	Activity
CN(C)CCCNc1ccc(/N=N/c2cc(F)ccc2F)cc1	inactive
CN(C)CCCN(/N=N/c1cc(F)ccc1F)c1cccc(C(F)(F)F)c1	inactive
CN(C)CCCN(/N=N/c1c(F)cccc1F)c1ccccc1	inactive
CN(C)CCCN(/N=N/c1cccc([N+](=O)[O-])c1)c1ccccc1	inactive
Fc1ccc(F)c(/N=N/Nc2cc(F)ccc2F)c1	inactive

test system: Vaccinia virus; assay: Antiviral activity against Vaccinia virus after 3 days by plaque reduction assay; assay type: functional, organism-based; settings: Orthopoxvirus vaccinia

SMILES	Activity
CN(C)CCCNc1ccc(/N=N/c2cc(F)ccc2F)cc1	inactive
CN(C)CCCN(/N=N/c1cc(F)ccc1F)c1cccc(C(F)(F)F)c1	inactive
CN(C)CCCN(/N=N/c1c(F)cccc1F)c1ccccc1	inactive
CN(C)CCCN(/N=N/c1cccc([N+](=O)[O-])c1)c1ccccc1	inactive
Fc1ccc(F)c(/N=N/Nc2cc(F)ccc2F)c1	inactive
